How the values were obtained:
[1] = Safety and tolerability, adverse events; type: in vivo, Japanese patients
Method in brief: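 Open-label 3+3 dose escalation with daily oral dosing up to 10 mg/day in 28-day cycles. Adverse events monitored throughout and graded by NCI CTCAE v3.0, recorded until 28 days after stopping. DLT: grade ≥3 haematologic or non-haematologic event, or grade ≥3 lab abnormality, within the first 4 weeks and suspected drug-related. Antiemetic and anti-hyperlipidaemia therapy allowed.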

[2] = Pharmacokinetics of RAD001 in blood, Phase I once-daily oral dosing; type: in vivo, Japanese patients; settings: for CL/F / AUC / Cmax: mean ± SD; for AUC / Cmax / Tmax: human, whole blood, oral; for AUC: AUCτ, 0 to 24 h
Method in brief: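 Adults aged ≥20 years, Japanese, with refractory advanced tumours; strong CYP3A4 inhibitors or inducers excluded. Oral dosing once daily at 2.5, 5 or 10 mg in continuous 28-day cycles. Per cohort: Cmax, tmax, AUC 0–24 h and CL/F. Descriptive statistics, means ± SD.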

[3] = 2.5 mg/day (n = 3), G1/2, all courses
[4] = 2.5 mg/day (n = 3), G3/4, all courses
[5] = 5 mg/day (n = 3), G1/2, all courses
[6] = 5 mg/day (n = 3), G3/4, all courses
[7] = 10 mg/day (n = 3), G1/2, all courses
[8] = 10 mg/day (n = 3), G3/4, all courses
[9] = Total, all doses and grades, all courses
[10] = one patient with esophageal carcinoma, 10 mg/day, day 58
[11] = 2.5 mg/day, Day 1, 2.5 mg/day (n = 3)
[12] = 2.5 mg/day, Day 15, 2.5 mg/day (n = 3)
[13] = 5 mg/day, Day 1, 5 mg/day (n = 3)
[14] = 5 mg/day, Day 15, 5 mg/day (n = 3)
[15] = 10 mg/day, Day 1, 10 mg/day (n = 3)

Compound: CO[C@H]1C[C@@H]2CC[C@@H](C)[C@@](O)(O2)C(=O)C(=O)N2CCCC[C@H]2C(=O)O[C@H]([C@H](C)C[C@@H]2CC[C@@H](OCCO)[C@H](OC)C2)CC(=O)[C@H](C)/C=C(\C)[C@@H](O)[C@@H](OC)C(=O)[C@H](C)C[C@H](C)/C=C/C=C/C=C/1C [RAD001, everolimus]
- Number of patients with adverse event: Anemia [1, 3]: 0
- Number of patients with adverse event: Anorexia [1, 3]: 1
- Number of patients with adverse event: Diarrhea [1, 3]: 0
- Number of patients with adverse event: Elevated ALT or AST [1, 3]: 2
- Number of patients with adverse event: Fatigue [1, 3]: 0
- Number of patients with adverse event: Glucose tolerance impaired [1, 3]: 0
- Number of patients with adverse event: Hemorrhage [1, 3]: 0
- Number of patients with adverse event: Hyperglycemia [1, 3]: 0
- Number of patients with adverse event: Hypertension [1, 3]: 1
- Number of patients with adverse event: Leukopenia [1, 3]: 1
- Number of patients with adverse event: Mucosal inflammation [1, 3]: 0
- Number of patients with adverse event: Nausea [1, 3]: 1
- Number of patients with adverse event: Neutropenia [1, 3]: 1
- Number of patients with adverse event: Pneumonitis [1, 3]: 0
- Number of patients with adverse event: Rash [1, 3]: 0
- Number of patients with adverse event: Stomatitis [1, 3]: 1
- Number of patients with adverse event: Thrombocytopenia [1, 3]: 0
- Number of patients with adverse event: Weight decreased [1, 3]: 1
- Number of patients with adverse event: Anemia [1, 4]: 0
- Number of patients with adverse event: Anorexia [1, 4]: 0
- Number of patients with adverse event: Diarrhea [1, 4]: 0
- Number of patients with adverse event: Elevated ALT or AST [1, 4]: 0
- Number of patients with adverse event: Fatigue [1, 4]: 0
- Number of patients with adverse event: Glucose tolerance impaired [1, 4]: 0
- Number of patients with adverse event: Hemorrhage [1, 4]: 0
- Number of patients with adverse event: Hyperglycemia [1, 4]: 0
- Number of patients with adverse event: Hypertension [1, 4]: 0
- Number of patients with adverse event: Leukopenia [1, 4]: 0
- Number of patients with adverse event: Mucosal inflammation [1, 4]: 0
- Number of patients with adverse event: Nausea [1, 4]: 0
- Number of patients with adverse event: Neutropenia [1, 4]: 0
- Number of patients with adverse event: Pneumonitis [1, 4]: 0
- Number of patients with adverse event: Rash [1, 4]: 0
- Number of patients with adverse event: Stomatitis [1, 4]: 0
- Number of patients with adverse event: Thrombocytopenia [1, 4]: 0
- Number of patients with adverse event: Weight decreased [1, 4]: 0
- Number of patients with adverse event: Anemia [1, 5]: 0
- Number of patients with adverse event: Anorexia [1, 5]: 2
- Number of patients with adverse event: Diarrhea [1, 5]: 2
- Number of patients with adverse event: Elevated ALT or AST [1, 5]: 0
- Number of patients with adverse event: Fatigue [1, 5]: 1
- Number of patients with adverse event: Glucose tolerance impaired [1, 5]: 1
- Number of patients with adverse event: Hemorrhage [1, 5]: 0
- Number of patients with adverse event: Hyperglycemia [1, 5]: 0
- Number of patients with adverse event: Hypertension [1, 5]: 0
- Number of patients with adverse event: Leukopenia [1, 5]: 2
- Number of patients with adverse event: Mucosal inflammation [1, 5]: 0
- Number of patients with adverse event: Nausea [1, 5]: 0
- Number of patients with adverse event: Neutropenia [1, 5]: 0
- Number of patients with adverse event: Pneumonitis [1, 5]: 1
- Number of patients with adverse event: Rash [1, 5]: 1
- Number of patients with adverse event: Stomatitis [1, 5]: 0
- Number of patients with adverse event: Thrombocytopenia [1, 5]: 2
- Number of patients with adverse event: Weight decreased [1, 5]: 0
- Number of patients with adverse event: Anemia [1, 6]: 0
- Number of patients with adverse event: Anorexia [1, 6]: 0
- Number of patients with adverse event: Diarrhea [1, 6]: 0
- Number of patients with adverse event: Elevated ALT or AST [1, 6]: 0
- Number of patients with adverse event: Fatigue [1, 6]: 0
- Number of patients with adverse event: Glucose tolerance impaired [1, 6]: 0
- Number of patients with adverse event: Hemorrhage [1, 6]: 0
- Number of patients with adverse event: Hyperglycemia [1, 6]: 0
- Number of patients with adverse event: Hypertension [1, 6]: 0
- Number of patients with adverse event: Leukopenia [1, 6]: 0
- Number of patients with adverse event: Mucosal inflammation [1, 6]: 0
- Number of patients with adverse event: Nausea [1, 6]: 0
- Number of patients with adverse event: Neutropenia [1, 6]: 0
- Number of patients with adverse event: Pneumonitis [1, 6]: 0
- Number of patients with adverse event: Rash [1, 6]: 0
- Number of patients with adverse event: Stomatitis [1, 6]: 0
- Number of patients with adverse event: Thrombocytopenia [1, 6]: 0
- Number of patients with adverse event: Weight decreased [1, 6]: 0
- Number of patients with adverse event: Anemia [1, 7]: 1
- Number of patients with adverse event: Anorexia [1, 7]: 1
- Number of patients with adverse event: Diarrhea [1, 7]: 0
- Number of patients with adverse event: Elevated ALT or AST [1, 7]: 0
- Number of patients with adverse event: Fatigue [1, 7]: 0
- Number of patients with adverse event: Glucose tolerance impaired [1, 7]: 0
- Number of patients with adverse event: Hemorrhage [1, 7]: 0
- Number of patients with adverse event: Hyperglycemia [1, 7]: 0
- Number of patients with adverse event: Hypertension [1, 7]: 0
- Number of patients with adverse event: Leukopenia [1, 7]: 0
- Number of patients with adverse event: Mucosal inflammation [1, 7]: 2
- Number of patients with adverse event: Nausea [1, 7]: 1
- Number of patients with adverse event: Neutropenia [1, 7]: 0
- Number of patients with adverse event: Pneumonitis [1, 7]: 0
- Number of patients with adverse event: Rash [1, 7]: 3
- Number of patients with adverse event: Stomatitis [1, 7]: 0
- Number of patients with adverse event: Thrombocytopenia [1, 7]: 3
- Number of patients with adverse event: Weight decreased [1, 7]: 1
- Number of patients with adverse event: Anemia [1, 8]: 0
- Number of patients with adverse event: Anorexia [1, 8]: 0
- Number of patients with adverse event: Diarrhea [1, 8]: 0
- Number of patients with adverse event: Elevated ALT or AST [1, 8]: 0
- Number of patients with adverse event: Fatigue [1, 8]: 1
- Number of patients with adverse event: Glucose tolerance impaired [1, 8]: 0
- Number of patients with adverse event: Hemorrhage [1, 8]: 1
- Number of patients with adverse event: Hyperglycemia [1, 8]: 1
- Number of patients with adverse event: Hypertension [1, 8]: 0
- Number of patients with adverse event: Leukopenia [1, 8]: 0
- Number of patients with adverse event: Mucosal inflammation [1, 8]: 0
- Number of patients with adverse event: Nausea [1, 8]: 0
- Number of patients with adverse event: Neutropenia [1, 8]: 0
- Number of patients with adverse event: Pneumonitis [1, 8]: 0
- Number of patients with adverse event: Rash [1, 8]: 0
- Number of patients with adverse event: Stomatitis [1, 8]: 1
- Number of patients with adverse event: Thrombocytopenia [1, 8]: 0
- Number of patients with adverse event: Weight decreased [1, 8]: 0
- Dosage recommended for further development ([1]; Japanese patients with advanced solid malignancies): 10 mg/day
- Number of patients with adverse event: Anemia [1, 9]: 1
- Number of patients with adverse event: Anorexia [1, 9]: 4
- Number of patients with adverse event: Diarrhea [1, 9]: 2
- Number of patients with adverse event: Elevated ALT or AST [1, 9]: 2
- Number of patients with adverse event: Fatigue [1, 9]: 2
- Number of patients with adverse event: Glucose tolerance impaired [1, 9]: 1
- Number of patients with adverse event: Hemorrhage [1, 9]: 1
- Number of patients with adverse event: Hyperglycemia [1, 9]: 1
- Number of patients with adverse event: Hypertension [1, 9]: 1
- Number of patients with adverse event: Leukopenia [1, 9]: 3
- Number of patients with adverse event: Mucosal inflammation [1, 9]: 2
- Number of patients with adverse event: Nausea [1, 9]: 2
- Number of patients with adverse event: Neutropenia [1, 9]: 1
- Number of patients with adverse event: Pneumonitis [1, 9]: 1
- Number of patients with adverse event: Rash [1, 9]: 4
- Number of patients with adverse event: Stomatitis [1, 9]: 2
- Number of patients with adverse event: Thrombocytopenia [1, 9]: 5
- Number of patients with adverse event: Weight decreased [1, 9]: 2
- Hyperlipidemia ([1]; all cohorts): not observed
- Dose-limiting toxicities (DLTs) ([1]; first cycle of treatment (28 days), 2.5, 5.0 or 10.0 mg/day): not observed
- Pneumonitis, grade ([1]; one patient with colon cancer, 5 mg/day, after 142 days of therapy): grade 2
- Hyperglycemia, grade ([1]; one patient with colorectal cancer, 10 mg/day, day 98): Grade 3
- Fatigue, grade [1, 10]: Grade 3
- Stomatitis, grade [1, 10]: Grade 3
- Anorexia, all grades, patients ([1]; overall, nine patients): 44%
- Leukopenia, all grades, patients ([1]; overall, nine patients): 33%
- Rash, all grades, patients ([1]; overall, nine patients): 44%
- Thrombocytopenia, all grades, patients ([1]; overall, nine patients): 56%
- CL/F ([2]; Day 15, 2.5 mg/day (n = 3)): 19.1 ± 3.26 L/h
- CL/F ([2]; Day 15, 5 mg/day (n = 3)): 9.94 ± 3.21 L/h
- CL/F ([2]; Day 15, 10 mg/day (n = 3)): 14.3 ± 2.23 L/h
- Time at which Cmax was apparent ([2]; after administration of a single oral dose): 2 h
- Time to Cmax ([2]; after oral administration): 1 to 2 h
- Increase of Cmax and AUCτ with dose ([2]; day 1, 2.5 to 10 mg): almost dose-proportionally
- Exposure (AUCτ) after multiple dosing (day 15) relative to single dose (day 1) ([2]; days 1 and 15): about twice
- AUC [2, 11]: 85.2 ± 18.7 ng·h/mL
- AUC [2, 12]: 134 ± 24.1 ng·h/mL
- Cmax [2, 11]: 15.1 ± 2.48 ng/mL
- Cmax [2, 12]: 16.8 ± 1.33 ng/mL
- Tmax ([2]; 2.5 mg/day, tmax Median, Day 1, 2.5 mg/day (n = 3)): 1.98 h
- Tmax ([2]; 2.5 mg/day, tmax Range, Day 1, 2.5 mg/day (n = 3)): 0.98 to 2 h
- Tmax ([2]; 2.5 mg/day, tmax Range, Day 15, 2.5 mg/day (n = 3)): 1 to 1.98 h
- AUC [2, 13]: 211 ± 50 ng·h/mL
- AUC [2, 14]: 543 ± 189 ng·h/mL
- Cmax [2, 13]: 31.5 ± 3.4 ng/mL
- Cmax [2, 14]: 57.6 ± 17.6 ng/mL
- Tmax ([2]; 5 mg/day, tmax Median, Day 15, 5 mg/day (n = 3)): 1.98 h
- Tmax ([2]; 5 mg/day, tmax Range, Day 1, 5 mg/day (n = 3)): 1 to 1.95 h
- Tmax ([2]; 5 mg/day, tmax Range, Day 15, 5 mg/day (n = 3)): 1.93 to 1.98 h
- AUC [2, 15]: 401 ± 51.6 ng·h/mL
- Cmax [2, 15]: 49.4 ± 14.8 ng/mL
- Cmax ([2]; 10 mg/day, Day 15, 10 mg/day (n = 3)): 65.9 ± 1.4 ng/mL
- Tmax ([2]; 10 mg/day, tmax Median, Day 1, 10 mg/day (n = 3)): 2 h
- Tmax ([2]; 10 mg/day, tmax Median, Day 15, 10 mg/day (n = 3)): 2.02 h
- Tmax ([2]; 10 mg/day, tmax Range, Day 1, 10 mg/day (n = 3)): 1.92 to 2 h
- Tmax ([2]; 10 mg/day, tmax Range, Day 15, 10 mg/day (n = 3)): 2 to 2.2 h
- Time to steady state (Cmin) ([2]; repeated once-daily oral dosing): ~8 days
